Hits are enriched below; roughly 2.1% of the tested compounds scored in any of these assays.
ERp5 block – blocks human ERp5 reductase activity on insulin; inhibition, % at 9.99 µM; ERp5 insulin aggregation, absorbance 650 nm, 90 min; Q15084; actives 0.05% (n = 350,000); AID 651711;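 active = mean replicate inhibition above about 25%, with every replicate also reaching it, limit read from the data, passing the limit was not always enough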
ARNT TACC3 PPI – ARNT/TACC3 interaction disruption. Q9Y6A5. AlphaScreen His-ARNT PAS-B/GST-TACC3 binding, luminescence; TACC3 fragment carries E629A point mutation. inhibition, % at 9.99 µM. actives 0.66% (n = 390,000). AID 623870;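 active = mean inhibition of replicates at least 50% and at least half of replicates each reaching 50%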;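 also: 0% = complete ARNT plus TACC3 wells and 100% = ARNT alone without TACC3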
PDI inh – inhibitors of human protein disulfide isomerase; P07237; PDI insulin aggregation turbidity, A650, 90 min; inhibition, % at 10 µM; actives 0.052% (n = 350,000); AID 588391;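 active = mean inhibition across replicates of 30% or more, whatever share of single replicates reach that level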
FN deposit inh – fibronectin deposition inhibition; actives 0.086% (n = 350,000); inhibition, % at 12.6 µM; AH1F fibroblasts, Alexa488-fibronectin deposition fluorescence, overnight;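 active = mean inhibition across replicates of 30% or more, regardless of how many single replicates reach that level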;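 also: positive control wells lacked labelled fibronectin entirely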
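Assay system: AH1F fibroblasts / Quantity: 10000 cells per well / Medium: DMEM plus 2% serum, read in PBS / Reagent: labelled fibronectin 24 nM / Dosing: single dose, pinned / Times: 1 h cell attachment, overnight exposure to compound and label / Signal: fluorescence, ex 485 nm, em 525 nm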
FGF22 binding – FGF22 (human) thermal shift binding; activity (Tm shift, normalised), % at 9.99 µM; actives 1.5% (n = 340,000); recombinant FGF22 thermal shift, SYPRO orange fluorescence; percent of sucrose octasulfate shift, DMSO zero; Q9HCT0;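 active = mean Tm shift, scaled 0 neutral to 100 positive control, at about 1.3% or above, every replicate too, limit read from the data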
AF4-AF9 inh – MLL-AF4/AF9 protein interaction inhibition. P42568. AlphaScreen, biotin-AF4 peptide binding to FLAG-AF9. inhibition, % at 10 µM. actives 0.47% (n = 350,000);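 active = every replicate reaching a set inhibition limit, whatever the replicate mean, cut at about 25% in these data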;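 also: 0% = plate neutral control median and 100% = total signal loss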
Target sequence (P42568 whole entry, looked up): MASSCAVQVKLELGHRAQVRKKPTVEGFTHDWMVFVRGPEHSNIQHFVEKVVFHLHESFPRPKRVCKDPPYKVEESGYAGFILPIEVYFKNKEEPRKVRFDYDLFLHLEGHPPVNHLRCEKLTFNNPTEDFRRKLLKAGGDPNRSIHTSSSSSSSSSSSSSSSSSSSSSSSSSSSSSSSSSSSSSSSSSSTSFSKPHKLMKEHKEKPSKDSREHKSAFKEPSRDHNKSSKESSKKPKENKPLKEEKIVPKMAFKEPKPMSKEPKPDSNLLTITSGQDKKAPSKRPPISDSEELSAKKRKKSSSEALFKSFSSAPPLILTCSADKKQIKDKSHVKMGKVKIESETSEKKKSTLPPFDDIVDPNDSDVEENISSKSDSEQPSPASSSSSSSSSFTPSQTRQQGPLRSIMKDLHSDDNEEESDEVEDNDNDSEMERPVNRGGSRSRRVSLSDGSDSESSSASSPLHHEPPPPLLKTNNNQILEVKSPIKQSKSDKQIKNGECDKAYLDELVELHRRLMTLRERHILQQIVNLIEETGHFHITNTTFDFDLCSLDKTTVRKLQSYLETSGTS
Numbers without * were called inactive; nt = not tested or not shown.

SMILES | ERp5 block | ARNT TACC3 PPI | PDI inh | FN deposit inh | FGF22 binding | AF4-AF9 inh
CC(C)S(=O)(=O)c1ccc(C(=O)Nc2ccc(F)cc2F)cn1 | 6.6 | 4.5 | 5.8 | 11.9 | 43.0* | -0.4
Cc1ccc(S(=O)(=O)C2(C(=O)N3CCCCCC3)CC2)cc1 | nt | -9.9 | -1.6 | 1.0 | nt | nt
CN(NC1OC(=O)c2ccccc21)c1c([N+](=O)[O-])cc(C(F)(F)F)cc1[N+](=O)[O-] (centres undefined) | -2.3 | 1.3 | -8.3 | 6.3 | -0.5 | 3.8
c1ccc(-c2nc(N3CCOCC3)c3ccccc3n2)nc1 | nt | nt | -5.1 | -1.8 | nt | nt
COc1cc(C(=O)NCc2nnc(SCC(=O)Nc3cc(C)on3)o2)cc(OC)c1OC | 0.3 | 3.1 | 2.6 | nt | 1.0 | -0.8
CC(C)[C@@H]1CCc2cnnn2COC[C@H](Cc2ccccc2)NC1=O | nt | nt | nt | -28.9 | nt | nt
O=C(Cc1c(Cl)cccc1Cl)Nc1cccnc1 | -7.7 | 0.0 | -6.1 | -5.7 | 43.2* | -0.9
O=C(CN1C(=O)CC(c2ccccc2)Sc2ccccc21)NCC1CCCO1 (centres undefined) | 0.5 | -0.5 | -6.2 | 7.9 | 43.2* | -3.8
CCCNC(=O)COC(=O)c1ccc(Cl)c(S(=O)(=O)N2CCCC2)c1 | nt | -6.0 | 0.2 | 1.1 | nt | nt
CC(C)(C)Cc1c(-c2ccc(Cl)cc2)nc2ccc(Cl)cn12 | 2.8 | nt | 6.1 | 4.2 | 0.6 | -3.6
COC(=O)C[C@H]1C[C@@H]2c3cc(N(C)C)ccc3O[C@@H]2[C@@H](CO)O1 | 2.3 | 45.1* | nt | -4.2 | -0.9 | -0.7
O=c1c(Cc2ccc(F)cc2)c(O)ccn1CCc1cnc[nH]1 | 0.9 | -1.3 | 4.5 | -0.6 | 43.4* | -9.9
CN1C(=O)c2cc(NS(C)(=O)=O)ccc2OC[C@H]2O[C@@H](CC(=O)NCc3ccc(-c4ccccc4)cc3)CC[C@H]21 | -2.3 | 0.7 | nt | -0.9 | -0.1 | -12.4
CCOc1cc(/C=C2\SC(=N)N(c3nonc3N)C2=O)ccc1OCCN1CCOCC1 | 7.1 | -5.1 | 1.3 | 9.1 | 1.5* | -3.9
Nc1nc(CN2CCCCCC2)nc(Nc2ccc(F)cc2)n1 | nt | 47.6* | -4.3 | -6.5 | nt | nt
CSCCC(NS(=O)(=O)c1ccc2c(c1)c(=O)n(C)c(=O)n2C)C(=O)NC1CCN(Cc2ccccc2)CC1 (centres undefined) | 0.5 | -6.9 | -7.0 | 9.5 | 0.7 | -8.0
Cc1noc(C)c1NC(=O)N(C)C[C@H]1Oc2c(NC(=O)c3ccc(-c4nccs4)cc3)cccc2C(=O)N([C@@H](C)CO)C[C@@H]1C | 2.8 | 2.5 | nt | -3.4 | 0.1 | -3.9
Cc1ccccc1S(=O)(=O)N1[C@H](C#N)[C@@H](c2ccccc2)[C@@H]1CO | -2.1 | 5.7 | nt | 2.8 | 0.1 | 0.1
COc1ccc(S(=O)(=O)N(C)C[C@@H]2OCCCC[C@H](C)Oc3ccc(NS(=O)(=O)c4c(C)noc4C)cc3C(=O)N([C@H](C)CO)C[C@H]2C)cc1 | -2.1 | -0.9 | nt | -4.4 | -0.2 | 1.0
CCCCN1C(=O)C(=O)N(CC(=O)NC2CCCc3ccccc32)C1=O (centres undefined) | 1.3 | -12.4 | 2.8 | -0.2 | 43.8* | -0.8
CCNC(=O)Nc1ccc2c(c1)C(=O)N(C)[C@@H]1CC[C@H](CC(=O)NCc3ccc(F)cc3)O[C@@H]1CO2 | -0.8 | -4.0 | nt | -9.8 | -0.1 | -0.3
COc1ccc(NC(=O)c2cnn(-c3ccccc3)c2C)cc1 | 5.2 | -11.1 | -4.3 | 7.5 | nt | -0.9
O=C(Oc1ccc(O)cc1)C12CC3CC(CC(C3)C1)C2 | -0.9 | -9.5 | 65.3* | -0.4 | -0.1 | -1.6
Cc1ccc2nc3c(c(C(=O)OCC(=O)NC4CCS(=O)(=O)C4)c2c1)CCCC3 (centres undefined) | 3.0 | 2.9 | 2.1 | nt | 43.0* | 0.2
COc1ccc(/C=N/NC(=O)c2cccc(S(=O)(=O)N3CCCC3)c2)cc1O | 1.6 | nt | -0.5 | -8.1 | 0.3 | -1.2
CCNC(=O)C[C@H]1C=C[C@@H](NS(=O)(=O)c2ccc(F)cc2)[C@H](CO)O1 | 4.9 | -16.4 | nt | 7.2 | 0.9 | -0.5
C[C@@H]1CN([C@@H](C)CO)C(=O)c2cccc(NC(=O)C3CC3)c2O[C@@H]1CN(C)S(=O)(=O)c1cccs1 | -13.3 | -2.5 | nt | nt | 0.0 | 1.3
NCc1cc2c3c(c1)CCCN3CCC2 | 4.6 | 33.9 | 4.3 | 5.1 | 0.2 | 51.3*
CN(C)C(=O)c1ccc(-c2ccc3c(c2)[C@@H]2[C@@H](CCN2C(=O)C2CCCCC2)[C@@H](CO)N3C)cc1 | -5.5 | nt | nt | 5.4 | -0.1 | 5.1
O=C(CSc1nc2ccccc2[nH]1)Nc1nc(-c2cccc(Br)c2)cs1 | 0.9 | -3.6 | 12.7 | -12.8 | 0.1 | 0.9

Assay outcomes (PubChem)
